Reference: ChEMBL document CHEMBL4825663 (J Med Chem, 2021)
Converted amounts (≈) assume the structure as drawn. Blank lines part the entries; values can stand above or below the molecule they belong to. The source made the active and inactive calls. The rule behind the calls is not given here.

What was measured:
[1] = Drug distribution in Sprague-Dawley rat bile; type: ADME, tissue-based; conditions: in vivo
[2] = Aqueous solubility of compound at pH 3.8; type: physicochemical; conditions: aqueous solution
[3] = target: ATP-binding cassette sub-family C member 2 (Homo sapiens, UniProt Q92887); assay: Inhibition of sulfasalazine-stimulated MRP2 ATPase activity (unknown origin) in presence of GSH
Sequence of ATP-binding cassette sub-family C member 2 (Q92887 whole entry): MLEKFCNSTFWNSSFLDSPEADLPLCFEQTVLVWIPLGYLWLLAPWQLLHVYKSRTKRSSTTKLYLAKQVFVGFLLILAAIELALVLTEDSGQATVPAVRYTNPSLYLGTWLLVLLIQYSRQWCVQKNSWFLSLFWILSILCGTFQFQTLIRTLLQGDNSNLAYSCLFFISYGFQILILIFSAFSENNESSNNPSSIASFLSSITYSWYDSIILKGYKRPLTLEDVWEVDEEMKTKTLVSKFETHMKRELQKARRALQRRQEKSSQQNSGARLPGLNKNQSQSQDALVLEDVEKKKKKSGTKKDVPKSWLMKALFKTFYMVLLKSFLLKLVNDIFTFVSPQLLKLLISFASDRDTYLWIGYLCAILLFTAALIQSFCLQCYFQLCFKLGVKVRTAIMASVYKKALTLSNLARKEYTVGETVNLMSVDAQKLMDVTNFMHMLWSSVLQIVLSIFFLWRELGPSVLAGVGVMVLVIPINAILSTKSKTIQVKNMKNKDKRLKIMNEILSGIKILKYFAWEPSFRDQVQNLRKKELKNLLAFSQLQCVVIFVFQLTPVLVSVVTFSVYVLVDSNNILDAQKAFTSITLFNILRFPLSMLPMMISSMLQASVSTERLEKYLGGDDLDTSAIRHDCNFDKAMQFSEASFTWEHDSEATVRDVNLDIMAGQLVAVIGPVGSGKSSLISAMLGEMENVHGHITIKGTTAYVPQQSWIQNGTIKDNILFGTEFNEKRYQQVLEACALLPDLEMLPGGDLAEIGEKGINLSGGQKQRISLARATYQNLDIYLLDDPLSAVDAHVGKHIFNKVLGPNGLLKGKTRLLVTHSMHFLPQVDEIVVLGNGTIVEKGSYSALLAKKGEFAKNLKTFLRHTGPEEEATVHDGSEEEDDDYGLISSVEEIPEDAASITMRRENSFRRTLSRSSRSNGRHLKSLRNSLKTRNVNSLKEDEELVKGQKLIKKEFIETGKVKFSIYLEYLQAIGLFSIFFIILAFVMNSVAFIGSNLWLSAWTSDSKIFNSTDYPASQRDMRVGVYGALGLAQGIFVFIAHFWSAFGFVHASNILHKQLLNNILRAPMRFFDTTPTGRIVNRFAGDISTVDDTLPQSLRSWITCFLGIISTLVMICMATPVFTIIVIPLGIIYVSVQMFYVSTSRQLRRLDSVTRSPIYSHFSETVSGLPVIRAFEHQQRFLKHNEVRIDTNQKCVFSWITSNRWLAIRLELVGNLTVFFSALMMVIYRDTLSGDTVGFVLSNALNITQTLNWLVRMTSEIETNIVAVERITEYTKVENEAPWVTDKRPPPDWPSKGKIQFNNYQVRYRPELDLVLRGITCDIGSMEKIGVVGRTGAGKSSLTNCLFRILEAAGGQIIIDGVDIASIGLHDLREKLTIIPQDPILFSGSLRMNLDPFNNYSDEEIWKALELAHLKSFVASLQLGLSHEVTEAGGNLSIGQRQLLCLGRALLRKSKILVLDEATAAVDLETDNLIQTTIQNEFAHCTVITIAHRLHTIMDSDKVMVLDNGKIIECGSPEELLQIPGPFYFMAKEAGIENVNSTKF

[4] = AUClast in Beagle dog at 3 mg/kg, iv measured upto 48 hrs by LC-MS/MS analysis; type: ADME, organism-based, Canis lupus familiaris; set-up: route intravenous, dose 3 mg/kg, time <=48; conditions: in vivo
Outline: (§1)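 Single dose in male Sprague-Dawley rats and male Beagle dogs (n = 3 per species), given 3 mg/kg IV or 10 mg/kg PO. Plasma was sampled to derive Cmax, Tmax, T1/2 and AUClast by each route. Oral bioavailability (F) was calculated from the PO and IV AUClast.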

[5] = Oral bioavailability in Sprague-Dawley rat at 10 mg/kg measured upto 48 hrs by LC-MS/MS analysis; type: ADME, organism-based; conditions: in vivo
Outline: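 Plasma pharmacokinetics in male Sprague-Dawley rats and male Beagle dogs (n = 3 per species), each given a single dose by IV at 3 mg/kg and by PO at 10 mg/kg. Cmax, Tmax, T1/2 and AUClast were derived for each route. F (%) was calculated from the PO and IV AUClast.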

[6] = Drug distribution in Sprague-Dawley rat liver; type: ADME, tissue-based; conditions: in vivo
[7] = Drug distribution in Beagle dog liver; type: ADME, tissue-based, Canis lupus familiaris; conditions: in vivo
[8] = Drug distribution in Beagle dog brain; type: ADME, tissue-based, Canis lupus familiaris; conditions: in vivo
[9] = target: T1, Broad substrate specificity ATP-binding cassette transporter ABCG2 (Homo sapiens, UniProt Q9UNQ0); assay: Inhibition of sulfasalazine-stimulated BCRP ATP ase activity (unknown origin)
T1 sequence (Q9UNQ0 whole entry): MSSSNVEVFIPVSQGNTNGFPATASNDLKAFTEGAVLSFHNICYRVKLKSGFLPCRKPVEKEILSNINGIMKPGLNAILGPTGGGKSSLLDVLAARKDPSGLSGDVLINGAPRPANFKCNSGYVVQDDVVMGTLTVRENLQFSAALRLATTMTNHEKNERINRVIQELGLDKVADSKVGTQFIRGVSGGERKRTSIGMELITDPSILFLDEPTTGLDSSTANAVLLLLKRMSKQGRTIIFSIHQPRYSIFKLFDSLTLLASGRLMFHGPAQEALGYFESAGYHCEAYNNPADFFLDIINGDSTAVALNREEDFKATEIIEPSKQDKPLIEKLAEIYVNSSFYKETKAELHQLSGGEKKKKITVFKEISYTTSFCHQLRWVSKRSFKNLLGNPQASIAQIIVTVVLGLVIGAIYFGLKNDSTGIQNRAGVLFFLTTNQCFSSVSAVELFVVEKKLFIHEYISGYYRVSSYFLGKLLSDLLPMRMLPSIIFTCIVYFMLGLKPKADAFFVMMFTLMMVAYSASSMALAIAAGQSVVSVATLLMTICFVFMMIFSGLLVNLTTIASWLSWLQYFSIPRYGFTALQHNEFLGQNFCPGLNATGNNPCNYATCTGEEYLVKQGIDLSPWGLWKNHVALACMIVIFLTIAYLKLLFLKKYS

[10] = target: ATP-dependent translocase ABCB1 (Homo sapiens, UniProt P08183); assay: Inhibition of P-gp in human Caco-2 cells assessed as reduction in paclitaxel efflux pre-incubated for 30 mins and measured after 120 mins by LC-MS/MS analysis; type: cell-based
Sequence of ATP-dependent translocase ABCB1 (P08183 whole entry): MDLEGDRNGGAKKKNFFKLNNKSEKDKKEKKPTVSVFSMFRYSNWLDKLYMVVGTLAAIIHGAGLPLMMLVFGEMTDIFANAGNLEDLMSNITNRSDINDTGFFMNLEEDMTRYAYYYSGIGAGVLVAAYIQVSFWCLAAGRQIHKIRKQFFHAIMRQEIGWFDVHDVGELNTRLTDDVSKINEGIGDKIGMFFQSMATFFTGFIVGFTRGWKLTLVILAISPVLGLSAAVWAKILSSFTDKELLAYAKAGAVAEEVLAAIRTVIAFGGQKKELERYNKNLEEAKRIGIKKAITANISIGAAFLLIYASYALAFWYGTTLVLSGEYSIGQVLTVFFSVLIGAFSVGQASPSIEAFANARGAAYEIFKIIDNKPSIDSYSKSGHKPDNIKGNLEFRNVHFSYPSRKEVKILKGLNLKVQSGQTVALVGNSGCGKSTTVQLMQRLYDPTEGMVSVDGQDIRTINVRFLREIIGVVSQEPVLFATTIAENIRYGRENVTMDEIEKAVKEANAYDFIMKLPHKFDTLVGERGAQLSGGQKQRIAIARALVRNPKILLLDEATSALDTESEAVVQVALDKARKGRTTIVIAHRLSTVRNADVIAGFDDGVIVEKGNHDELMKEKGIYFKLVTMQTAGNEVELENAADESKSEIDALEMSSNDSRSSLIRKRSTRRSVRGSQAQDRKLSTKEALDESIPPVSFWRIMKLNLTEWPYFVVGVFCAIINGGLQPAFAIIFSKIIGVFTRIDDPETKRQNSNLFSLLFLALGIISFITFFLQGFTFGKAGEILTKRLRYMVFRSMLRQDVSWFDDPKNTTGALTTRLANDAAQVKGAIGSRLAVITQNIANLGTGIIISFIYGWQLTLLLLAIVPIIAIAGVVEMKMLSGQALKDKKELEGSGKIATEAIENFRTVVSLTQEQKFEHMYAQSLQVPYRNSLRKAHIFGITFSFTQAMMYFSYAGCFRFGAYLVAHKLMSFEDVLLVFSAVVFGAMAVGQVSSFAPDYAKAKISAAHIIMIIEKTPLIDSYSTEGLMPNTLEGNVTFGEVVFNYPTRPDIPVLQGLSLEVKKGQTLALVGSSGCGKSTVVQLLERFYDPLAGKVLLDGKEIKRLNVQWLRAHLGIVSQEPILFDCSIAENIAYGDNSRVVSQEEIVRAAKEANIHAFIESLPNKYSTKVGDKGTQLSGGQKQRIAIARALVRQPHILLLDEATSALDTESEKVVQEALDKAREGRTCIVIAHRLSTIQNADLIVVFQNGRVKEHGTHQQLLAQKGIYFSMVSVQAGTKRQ
Outline: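 Bidirectional paclitaxel transport across Caco-2 monolayers with coadministered inhibitor. Apparent permeability was measured apical-to-basal (absorption) and basal-to-apical (efflux). IC50 was derived from these permeability data.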

[11] = Inhibition of P-gp in MDCK-MDR1 cells assessed as reduction in basal to apical transport of paclitaxel measured after 120 mins by LC-MS/MS analysis; type: cell-based; conditions: Canis lupus familiaris, MDCK-MDR1, 2 h
Cytochrome P450 3A5 = Cytochrome P450 3A5 (Homo sapiens, UniProt P20815); assay: Drug metabolism assessed as human CYP3A5-mediated metabolism; type: ADME; conditions: recombinant enzyme
Sequence of Cytochrome P450 3A5 (P20815 whole entry): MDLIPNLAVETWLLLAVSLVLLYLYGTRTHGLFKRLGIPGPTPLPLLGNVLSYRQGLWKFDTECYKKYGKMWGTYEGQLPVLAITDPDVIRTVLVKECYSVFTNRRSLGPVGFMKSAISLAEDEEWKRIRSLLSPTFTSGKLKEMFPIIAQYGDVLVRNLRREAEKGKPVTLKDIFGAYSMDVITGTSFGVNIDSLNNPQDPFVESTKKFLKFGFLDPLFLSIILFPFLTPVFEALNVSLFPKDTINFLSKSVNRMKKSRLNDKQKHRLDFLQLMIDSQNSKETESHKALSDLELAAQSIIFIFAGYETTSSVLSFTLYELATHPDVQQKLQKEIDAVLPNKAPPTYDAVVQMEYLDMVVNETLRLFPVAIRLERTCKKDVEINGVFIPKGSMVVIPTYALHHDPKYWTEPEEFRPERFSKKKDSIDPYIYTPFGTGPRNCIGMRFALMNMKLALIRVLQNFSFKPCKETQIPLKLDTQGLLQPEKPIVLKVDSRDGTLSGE

[12] = AUClast in Sprague-Dawley rat at 3 mg/kg, iv measured upto 48 hrs by LC-MS/MS analysis; type: ADME, organism-based; set-up: route intravenous, dose 3 mg/kg, time <=48; conditions: in vivo; outline: as §1
[13] = Ratio of drug concentration in BALB/c mouse liver to plasma at 20 mg/kg, po measured upto 24 hrs in presence of 10 mg/kg encequidar by LC-MS/MS analysis; type: ADME, organism-based
[14] = Toxicity in athymic nude mouse xenografted with human MDA-MB-231 cells assessed as reduction in body weight at 20 mg/kg, po administered every other day for 4 doses in presence of 8 mg/kg encequidar and monitored for 70 to 82 days; type: organism-based; conditions: in vivo, time 70-82 day
Outline: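 Female athymic NCr-nu mice (n = 10/group) bearing subcutaneous MDA-MB-231 xenografts were treated from day 8. […] Individual body weights were monitored for 82 days after implantation.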

in vivo = conditions: Sprague-Dawley, rat, po, 20 mg/kg
[15] = Drug absorption in fed Sprague-Dawley rat at 20 mg/kg, po measured upto 24 hrs in presence of 10 mg/kg encequidar by LC-MS/MS analysis; type: ADME, organism-based; conditions: in vivo
MDA-MB-231 = assay: Antitumor activity against human MDA-MB-231 cells xenografted in athymic nude mouse assessed as reduction in tumor growth at 30 mg/kg, po administered every other day for 4 doses in presence 12 mg/kg encequidar and monitored for 70 to 82 days; type: functional, organism-based; conditions: time 70-82 day
[16] = AUClast in Sprague-Dawley rat at 20 mg/kg, po measured upto 24 hrs by LC-MS/MS analysis; type: ADME, organism-based; set-up: route oral, dose 20 mg/kg, time <=24; conditions: in vivo
[17] = Tmax in Sprague-Dawley rat at 6 mg/kg, iv measured upto 24 hrs by LC-MS/MS analysis; type: ADME, organism-based; conditions: in vivo
[18] = Toxicity in athymic nude mouse xenografted with human NCI-H460 cells assessed as mortality at 18 to 24 mg/kg, iv administered every other day for 4 doses monitored for 48 days; type: organism-based; conditions: in vivo, 1152 h, dose 18-24 mg/kg, time 48 day
Outline: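 Female athymic NCr-nu mice carried subcutaneous NCI-H460 human lung tumor xenografts. Paclitaxel was given IV at 18 or 24 mg/kg every other day for four doses. Animals were followed for 48 days after tumor implantation, with individual body weights and mortality recorded alongside tumor weights.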

NCI-H460 = assay: Antitumor activity against human NCI-H460 cells xenografted in athymic nude mouse assessed as median tumor growth delay at 30 mg/kg, po administered every other day for 4 doses in presence of 12 mg/kg encequidar and monitored for 48 days; type: functional; conditions: time 48 day
Outline: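 Female athymic NCr-nu mice carried subcutaneous NCI-H460 xenografts. […] Tumor weights and body weights were followed for 48 days after implantation. Read-out was median tumor growth delay.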

[19] = Ratio of drug concentration in BALB/c mouse spleen to plasma at 20 mg/kg, po measured upto 24 hrs in presence of 10 mg/kg encequidar by LC-MS/MS analysis; type: ADME, organism-based
[20] = Toxicity in athymic nude mouse xenografted with human NCI-H460 cells assessed as mortality at 30 to 50 mg/kg, po administered every other day for 4 doses in presence of 12 to 20 mg/kg encequidar and monitored for 48 days; type: organism-based; conditions: in vivo, 1152 h, dose 30-50 mg/kg, time 48 day

- Drug uptake [1]: Active
- solubility [2]: 0.219 µg/mL (≈ 0.318 µM)
- IC50 [3]: > 100000 nM
- AUC(0-t) at 48 h [4]: 1920 ng·h/mL
- bioavailability [5]: 6.25%
- Drug uptake [6]: Active
- Drug uptake [7]: Active
- Drug uptake [8]: Not Active
- IC50 [9]: > 3720 nM
- IC50 [10]: 53 nM
- IC50 [11]: 35 nM
- Drug metabolism (Cytochrome P450 3A5): Metabolite_Detected
- AUC(0-t) at 48 h [12]: 619 ng·h/mL
Structure (SMILES): COc1cc2c(cc1OC)CN(CCc1ccc(-n3nnc(-c4cc(OC)c(OC)cc4NC(=O)c4cc(=O)c5ccccc5o4)n3)cc1)CC2

Structure (SMILES): CC(=O)O[C@H]1C(=O)[C@@]2(C)[C@H]([C@H](OC(=O)c3ccccc3)[C@]3(O)C[C@H](OC(=O)[C@H](O)[C@@H](NC(=O)c4ccccc4)c4ccccc4)C(C)=C1C3(C)C)[C@]1(OC(C)=O)CO[C@@H]1C[C@@H]2O [PACLITAXEL]
- Kp at 24 h [13]: > 1
- Activity [14]: Non-Toxic
- half-life at 24 h (in vivo): 6.8 h
- Drug absorption [15]: Not Active
- Activity (MDA-MB-231): Active
- AUC(0-t) at 24 h [16]: 308 ng·h/mL
- Tmax [17]: 4.8 min
- Activity [18]: Non-Toxic
- Time (NCI-H460): 9.9 days
- Kp at 24 h [19]: > 1
- Activity [20]: Non-Toxic
